# Laboratory results taken from ChEMBL document CHEMBL5058577, “EUbOPEN Chemogenomics Library 2 (Multiplex)” (2022).
# Test system: Fibroblast
# Assay: Multiplex assay against human fibroblast
# Type: toxicity, cell-based
# Method in brief: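 Live cells carried four stains from seeding: Hoechst33342, BioTracker Green Microtubule Cytoskeleton Dye, MitoTracker Red and Annexin V Alexa Fluor 680. They were imaged on a CQ1 microscope at 37°C and 5% CO2 after compound addition. Using CellPathfinder machine-learning gating, cells were split into Hoechst high-intensity objects or normal cells, normal cells into healthy, pyknosed or fragmented nuclei, and pyknosed cells into mitotic or apoptotic; tubulin, mitochondrial-mass and membrane-permeability phenotypes are per cents of healthy-nucleus cells.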
# [1] = 12 h, 1 µM, compound concentration 1 uM, replicate 1
# [2] = 12 h, 1 µM, compound concentration 1 uM, replicate 2
# [3] = 12 h, 10 µM, compound concentration 10 uM, replicate 1
# [4] = 12 h, 10 µM, compound concentration 10 uM, replicate 2
# [5] = 24 h, 1 µM, compound concentration 1 uM, replicate 1
# [6] = 24 h, 1 µM, compound concentration 1 uM, replicate 2
# [7] = 24 h, 10 µM, compound concentration 10 uM, replicate 1
# [8] = 24 h, 10 µM, compound concentration 10 uM, replicate 2
# [9] = 48 h, 1 µM, compound concentration 1 uM, replicate 1
# [10] = 48 h, 1 µM, compound concentration 1 uM, replicate 2
# [11] = 48 h, 10 µM, compound concentration 10 uM, replicate 1
# [12] = 48 h, 10 µM, compound concentration 10 uM, replicate 2
structure (smiles),measurement,setting,value
CN1CCN2c3ncccc3Cc3ccccc3C2C1 (centres undefined) [MIRTAZAPINE],Population Apoptotic (%),[1],44%
same,Population Fragmented Nuclei (%),[1],10%
same,Population Healthy Nuclei (%),[1],77%
same,Population Hoechst High Intensity Objects (%),[1],3%
same,Population Membrane Permeable-Phenotype (%),[1],0%
same,Population Mitochondria Different-Phenotype (%),[1],6%
same,Population Mitotic Cells (%),[1],56%
same,Population Normal (%),[1],96%
same,Population Pyknosed Nuclei (%),[1],12%
same,Population Tubulin-Different-Phenotype (%),[1],24%
same,Total Cell Count,[1],213
same,Population Apoptotic (%),[2],33%
same,Population Fragmented Nuclei (%),[2],24%
same,Population Healthy Nuclei (%),[2],47%
same,Population Membrane Permeable-Phenotype (%),[2],4%
same,Population Mitochondria Different-Phenotype (%),[2],5%
same,Population Mitotic Cells (%),[2],66%
same,Population Pyknosed Nuclei (%),[2],27%
same,Population Tubulin-Different-Phenotype (%),[2],45%
same,Total Cell Count,[2],156
same,Population Apoptotic (%),[3],44%
same,Population Fragmented Nuclei (%),[3],19%
same,Population Healthy Nuclei (%),[3],69%
same,Population Hoechst High Intensity Objects (%),[3],1%
same,Population Membrane Permeable-Phenotype (%),[3],0%
same,Population Mitochondria Different-Phenotype (%),[3],8%
same,Population Mitotic Cells (%),[3],55%
same,Population Normal (%),[3],98%
same,Population Pyknosed Nuclei (%),[3],10%
same,Population Tubulin-Different-Phenotype (%),[3],30%
same,Total Cell Count,[3],168
same,Population Apoptotic (%),[4],28%
same,Population Fragmented Nuclei (%),[4],27%
same,Population Healthy Nuclei (%),[4],40%
same,Population Hoechst High Intensity Objects (%),[4],6%
same,Population Membrane Permeable-Phenotype (%),[4],16%
same,Population Mitochondria Different-Phenotype (%),[4],7%
same,Population Mitotic Cells (%),[4],71%
same,Population Normal (%),[4],93%
same,Population Pyknosed Nuclei (%),[4],32%
same,Population Tubulin-Different-Phenotype (%),[4],60%
same,Total Cell Count,[4],140
same,Population Apoptotic (%),[5],47%
same,Population Fragmented Nuclei (%),[5],7%
same,Population Healthy Nuclei (%),[5],82%
same,Population Hoechst High Intensity Objects (%),[5],5%
same,Population Membrane Permeable-Phenotype (%),[5],0%
same,Population Mitochondria Different-Phenotype (%),[5],5%
same,Population Mitotic Cells (%),[5],52%
same,Population Normal (%),[5],94%
same,Population Pyknosed Nuclei (%),[5],10%
same,Population Tubulin-Different-Phenotype (%),[5],31%
same,Total Cell Count,[5],201
same,Population Apoptotic (%),[6],48%
same,Population Fragmented Nuclei (%),[6],26%
same,Population Healthy Nuclei (%),[6],50%
same,Population Hoechst High Intensity Objects (%),[6],0%
same,Population Membrane Permeable-Phenotype (%),[6],10%
same,Population Mitochondria Different-Phenotype (%),[6],10%
same,Population Mitotic Cells (%),[6],51%
same,Population Normal (%),[6],99%
same,Population Pyknosed Nuclei (%),[6],23%
same,Population Tubulin-Different-Phenotype (%),[6],36%
same,Total Cell Count,[6],153
same,Population Apoptotic (%),[7],50%
same,Population Fragmented Nuclei (%),[7],19%
same,Population Healthy Nuclei (%),[7],72%
same,Population Hoechst High Intensity Objects (%),[7],4%
same,Population Membrane Permeable-Phenotype (%),[7],0%
same,Population Mitochondria Different-Phenotype (%),[7],9%
same,Population Mitotic Cells (%),[7],50%
same,Population Normal (%),[7],95%
same,Population Pyknosed Nuclei (%),[7],7%
same,Population Tubulin-Different-Phenotype (%),[7],30%
same,Total Cell Count,[7],186
same,Population Apoptotic (%),[8],46%
same,Population Fragmented Nuclei (%),[8],29%
same,Population Healthy Nuclei (%),[8],46%
same,Population Hoechst High Intensity Objects (%),[8],5%
same,Population Membrane Permeable-Phenotype (%),[8],15%
same,Population Mitochondria Different-Phenotype (%),[8],1%
same,Population Mitotic Cells (%),[8],53%
same,Population Normal (%),[8],94%
same,Population Pyknosed Nuclei (%),[8],23%
same,Population Tubulin-Different-Phenotype (%),[8],68%
same,Total Cell Count,[8],136
same,Population Apoptotic (%),[9],60%
same,Population Fragmented Nuclei (%),[9],15%
same,Population Healthy Nuclei (%),[9],73%
same,Population Hoechst High Intensity Objects (%),[9],7%
same,Population Membrane Permeable-Phenotype (%),[9],0%
same,Population Mitochondria Different-Phenotype (%),[9],4%
same,Population Mitotic Cells (%),[9],39%
same,Population Normal (%),[9],92%
same,Population Pyknosed Nuclei (%),[9],11%
same,Population Tubulin-Different-Phenotype (%),[9],31%
same,Total Cell Count,[9],213
same,Population Apoptotic (%),[10],50%
same,Population Fragmented Nuclei (%),[10],36%
same,Population Healthy Nuclei (%),[10],45%
same,Population Hoechst High Intensity Objects (%),[10],2%
same,Population Membrane Permeable-Phenotype (%),[10],11%
same,Population Mitochondria Different-Phenotype (%),[10],12%
same,Population Mitotic Cells (%),[10],50%
same,Population Normal (%),[10],97%
same,Population Pyknosed Nuclei (%),[10],17%
same,Population Tubulin-Different-Phenotype (%),[10],56%
same,Total Cell Count,[10],161
same,Population Apoptotic (%),[11],66%
same,Population Fragmented Nuclei (%),[11],17%
same,Population Healthy Nuclei (%),[11],73%
same,Population Hoechst High Intensity Objects (%),[11],5%
same,Population Membrane Permeable-Phenotype (%),[11],0%
same,Population Mitochondria Different-Phenotype (%),[11],9%
same,Population Mitotic Cells (%),[11],33%
same,Population Normal (%),[11],94%
same,Population Pyknosed Nuclei (%),[11],9%
same,Population Tubulin-Different-Phenotype (%),[11],36%
same,Total Cell Count,[11],176
same,Population Apoptotic (%),[12],33%
same,Population Fragmented Nuclei (%),[12],46%
same,Population Healthy Nuclei (%),[12],41%
same,Population Hoechst High Intensity Objects (%),[12],2%
same,Population Membrane Permeable-Phenotype (%),[12],8%
same,Population Mitochondria Different-Phenotype (%),[12],2%
same,Population Mitotic Cells (%),[12],66%
same,Population Normal (%),[12],97%
same,Population Pyknosed Nuclei (%),[12],12%
same,Population Tubulin-Different-Phenotype (%),[12],60%
same,Total Cell Count,[12],120
N[C@@]1(C(=O)O)CO[C@H]2[C@H](C(=O)O)[C@H]21 [LY-379268],Population Apoptotic (%),[1],22%
same,Population Fragmented Nuclei (%),[1],17%
same,Population Healthy Nuclei (%),[1],70%
same,Population Hoechst High Intensity Objects (%),[1],1%
same,Population Membrane Permeable-Phenotype (%),[1],0%
same,Population Mitochondria Different-Phenotype (%),[1],2%
same,Population Mitotic Cells (%),[1],77%
same,Population Normal (%),[1],98%
same,Population Pyknosed Nuclei (%),[1],11%
same,Population Tubulin-Different-Phenotype (%),[1],25%
same,Total Cell Count,[1],156
same,Population Apoptotic (%),[2],44%
same,Population Fragmented Nuclei (%),[2],33%
same,Population Healthy Nuclei (%),[2],43%
same,Population Hoechst High Intensity Objects (%),[2],10%
same,Population Membrane Permeable-Phenotype (%),[2],5%
same,Population Mitochondria Different-Phenotype (%),[2],1%
same,Population Mitotic Cells (%),[2],55%
same,Population Normal (%),[2],89%
same,Population Pyknosed Nuclei (%),[2],22%
same,Population Tubulin-Different-Phenotype (%),[2],45%
same,Total Cell Count,[2],145
same,Population Apoptotic (%),[3],29%
same,Population Fragmented Nuclei (%),[3],15%
same,Population Healthy Nuclei (%),[3],69%
same,Population Hoechst High Intensity Objects (%),[3],3%
same,Population Membrane Permeable-Phenotype (%),[3],0%
same,Population Mitochondria Different-Phenotype (%),[3],3%
same,Population Mitotic Cells (%),[3],70%
same,Population Normal (%),[3],96%
same,Population Pyknosed Nuclei (%),[3],14%
same,Population Tubulin-Different-Phenotype (%),[3],19%
same,Total Cell Count,[3],187
same,Population Apoptotic (%),[4],21%
same,Population Healthy Nuclei (%),[4],51%
same,Population Membrane Permeable-Phenotype (%),[4],4%
same,Population Mitochondria Different-Phenotype (%),[4],1%
same,Population Mitotic Cells (%),[4],78%
same,Population Pyknosed Nuclei (%),[4],33%
same,Population Tubulin-Different-Phenotype (%),[4],47%
same,Total Cell Count,[4],128
same,Population Apoptotic (%),[5],36%
same,Population Fragmented Nuclei (%),[5],16%
same,Population Healthy Nuclei (%),[5],70%
same,Population Hoechst High Intensity Objects (%),[5],0%
same,Population Membrane Permeable-Phenotype (%),[5],0%
same,Population Mitochondria Different-Phenotype (%),[5],5%
same,Population Mitotic Cells (%),[5],63%
same,Population Normal (%),[5],99%
same,Population Pyknosed Nuclei (%),[5],12%
same,Population Tubulin-Different-Phenotype (%),[5],23%
same,Total Cell Count,[5],152
same,Population Apoptotic (%),[6],47%
same,Population Fragmented Nuclei (%),[6],40%
same,Population Healthy Nuclei (%),[6],41%
same,Population Hoechst High Intensity Objects (%),[6],10%
same,Population Membrane Permeable-Phenotype (%),[6],4%
same,Population Mitochondria Different-Phenotype (%),[6],10%
same,Population Mitotic Cells (%),[6],52%
same,Population Normal (%),[6],89%
same,Population Pyknosed Nuclei (%),[6],18%
same,Population Tubulin-Different-Phenotype (%),[6],60%
same,Total Cell Count,[6],125
same,Population Apoptotic (%),[7],66%
same,Population Fragmented Nuclei (%),[7],14%
same,Population Healthy Nuclei (%),[7],75%
same,Population Hoechst High Intensity Objects (%),[7],5%
same,Population Membrane Permeable-Phenotype (%),[7],0%
same,Population Mitochondria Different-Phenotype (%),[7],3%
same,Population Mitotic Cells (%),[7],33%
same,Population Normal (%),[7],94%
same,Population Pyknosed Nuclei (%),[7],10%
same,Population Tubulin-Different-Phenotype (%),[7],19%
same,Total Cell Count,[7],189
same,Population Apoptotic (%),[8],22%
same,Population Fragmented Nuclei (%),[8],17%
same,Population Healthy Nuclei (%),[8],53%
same,Population Hoechst High Intensity Objects (%),[8],6%
same,Population Membrane Permeable-Phenotype (%),[8],2%
same,Population Mitochondria Different-Phenotype (%),[8],0%
same,Population Mitotic Cells (%),[8],77%
same,Population Normal (%),[8],93%
same,Population Pyknosed Nuclei (%),[8],28%
same,Population Tubulin-Different-Phenotype (%),[8],44%
same,Total Cell Count,[8],133
same,Population Apoptotic (%),[9],76%
same,Population Fragmented Nuclei (%),[9],22%
same,Population Healthy Nuclei (%),[9],68%
same,Population Hoechst High Intensity Objects (%),[9],3%
same,Population Membrane Permeable-Phenotype (%),[9],0%
same,Population Mitochondria Different-Phenotype (%),[9],5%
same,Population Mitotic Cells (%),[9],23%
same,Population Normal (%),[9],96%
same,Population Pyknosed Nuclei (%),[9],8%
same,Population Tubulin-Different-Phenotype (%),[9],26%
same,Total Cell Count,[9],156
same,Population Apoptotic (%),[10],50%
same,Population Fragmented Nuclei (%),[10],33%
same,Population Healthy Nuclei (%),[10],55%
same,Population Hoechst High Intensity Objects (%),[10],11%
same,Population Membrane Permeable-Phenotype (%),[10],4%
same,Population Mitochondria Different-Phenotype (%),[10],7%
same,Population Mitotic Cells (%),[10],50%
same,Population Normal (%),[10],88%
same,Population Pyknosed Nuclei (%),[10],11%
same,Population Tubulin-Different-Phenotype (%),[10],59%
same,Total Cell Count,[10],136
same,Population Apoptotic (%),[11],62%
same,Population Fragmented Nuclei (%),[11],14%
same,Population Healthy Nuclei (%),[11],72%
same,Population Hoechst High Intensity Objects (%),[11],1%
same,Population Membrane Permeable-Phenotype (%),[11],0%
same,Population Mitochondria Different-Phenotype (%),[11],0%
same,Population Mitotic Cells (%),[11],37%
same,Population Normal (%),[11],98%
same,Population Pyknosed Nuclei (%),[11],13%
same,Population Tubulin-Different-Phenotype (%),[11],19%
same,Total Cell Count,[11],179
same,Population Apoptotic (%),[12],42%
same,Population Fragmented Nuclei (%),[12],27%
same,Population Healthy Nuclei (%),[12],56%
same,Population Hoechst High Intensity Objects (%),[12],7%
same,Population Membrane Permeable-Phenotype (%),[12],10%
same,Population Mitochondria Different-Phenotype (%),[12],5%
same,Population Mitotic Cells (%),[12],57%
same,Population Normal (%),[12],92%
same,Population Pyknosed Nuclei (%),[12],16%
same,Population Tubulin-Different-Phenotype (%),[12],47%
same,Total Cell Count,[12],140
